Compound activity deposited in PubChem by Sanford-Burnham Center for Chemical Genomics.
This is a sample that favours compounds with a hit; in the whole collection about 1.8% have one here.
SUMO1 PPI mod: modulators of human SUMO1-mediated protein-protein interactions; inhibition, % at 20 µM; P63165; SUMO1 binding to a labelled peptide, TR-FRET, 1 h; AID 602429; 0.33% of 360,000 active; in the data active means inhibition above about 37%
Target sequence (P63165 whole entry, looked up): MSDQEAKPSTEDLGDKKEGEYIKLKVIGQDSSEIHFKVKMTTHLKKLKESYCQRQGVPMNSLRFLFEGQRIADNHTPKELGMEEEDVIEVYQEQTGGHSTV
HKDC1 inhibitor: blocks human hexokinase HKDC1 activity; Q2TB90; recombinant HKDC1, G6PDH/diaphorase resazurin coupled fluorescence; 0.16% of 340,000 active; inhibition, % at 20 µM;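 active means inhibition above about 35% when tested at 20 µM, limit read from the data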;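 further: plate controls were DMSO wells with enzyme for no effect and DMSO wells lacking enzyme for full effect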
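Assay system: in-house recombinant HK5 (HKDC1) enzyme. Input: HKDC1 at 5 µg/mL. Medium: Tris pH 8.0 buffer with MgCl2, Tween-20, BSA, BME. Dosing: single 20 µM dose. Schedule: 90 min reaction incubation at room temperature, dark. Signal: resazurin-to-resorufin fluorescence via G6PDH and diaphorase coupling, 525/613 nm. Controls: DMSO-enzyme wells negative, buffer-substituted wells positive.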
STEP block: inhibitors of human striatal-enriched phosphatase STEP; P54829; recombinant STEP, OMFP fluorogenic substrate, fluorescence; inhibition, % at 20 µM; 0.25% of 360,000 active;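 active means inhibition at 20 µM, scaled per plate between control wells, above about 37%, limit read from the data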;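 further: 0% = DMSO with enzyme and substrate and 100% = substrate only without enzyme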
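material = STEP tyrosine phosphatase | reagent = fluorogenic phosphatase substrate OMFP at 25 µM final | doses = single compound dose of 20 µM, 1% DMSO final | schedule = 20 min reaction, room temperature, in the dark | measured by = fluorescence, 480/540 nm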
Scp-1 inhibitor: Scp-1 (human) phosphatase inhibition. 0.88% of 340,000 active. Recombinant Scp1, phosphopeptide, malachite green phosphate absorbance. AID 493091. inhibition, % at 20 µM;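 active means inhibition above about 50% at 20 µM, limit read from the data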;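 further: plate controls were DMSO wells with enzyme for no effect and wells lacking enzyme for full effect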
Target sequence (Q9GZU7 76-261 limits assumed): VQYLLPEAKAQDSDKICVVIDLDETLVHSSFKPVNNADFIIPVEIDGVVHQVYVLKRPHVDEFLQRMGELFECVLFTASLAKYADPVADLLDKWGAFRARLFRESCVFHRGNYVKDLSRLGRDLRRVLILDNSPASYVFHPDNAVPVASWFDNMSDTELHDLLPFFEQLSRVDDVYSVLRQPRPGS
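Test system – truncated SCP-1 phosphatase (76-261aa) · Reagent – Phosphorylated 17-residue peptide substrate · Incubation – 45 min room-temperature reaction, 5 min colour, 30 min stabiliser · Detection – colorimetric phosphate reagent with accelerator and stabiliser, absorbance at 630 nm · Measure – % inhibition at 20 µM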
LMPTP block: LMPTP (human) inhibition; P24666; recombinant LMPTP-A, OMFP fluorogenic substrate, fluorescence intensity; AID 651560; inhibition, % at 20 µM; 0.22% of 360,000 active;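 active means compounds that cut the enzyme signal by at least half of the control window in the single-dose screen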;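 further: plate controls were DMSO wells with enzyme plus substrate for no effect and substrate without enzyme for full effect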
Target sequence (P24666 whole entry, looked up): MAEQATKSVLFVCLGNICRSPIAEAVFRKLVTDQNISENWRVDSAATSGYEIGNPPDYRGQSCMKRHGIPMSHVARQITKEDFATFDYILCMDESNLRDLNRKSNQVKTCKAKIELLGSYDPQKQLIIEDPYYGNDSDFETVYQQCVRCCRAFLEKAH
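Test system – LMPTP-A enzyme · Amount – LMPTP-A at 0.625 nM final in the reaction · Buffer or medium – Bis-Tris pH 6.0, DTT, detergent · Reagent – OMFP 400 µM · Doses – single 20 µM dose · Schedule – reaction 50 min, room temperature, dark · Detection – fluorescence intensity of OMFP turnover product · Evaluation – percent inhibition versus substrate-only and uninhibited controls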
DNMT1 block: blocks human DNA methyltransferase DNMT1. P26358. DNMT1 molecular beacon, Hinp1I cleavage, fluorescence. inhibition (reported as % activation of signal), % at 10 µM. 0.83% of 360,000 active; in the data active means inhibition above about 50%
Scp-1 conf: Scp-1 (human) inhibition, single-dose confirmed; recombinant SCP-1 catalytic domain, phosphate release, malachite green absorbance; 61% of 2,500 active; shares compounds with Scp-1 inhibitor; inhibition, % at 20 µM;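 further: plate controls were DMSO with enzyme for no effect and buffer wells lacking enzyme for full effect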
Scp-1 MG ctr: counter-screen for Scp-1 inhibitors: colorimetric interference. 2,500 tested, under 10 active. Colorimetric interference counterscreen, malachite green absorbance 630 nm. apparent inhibition (interference), % at 20 µM. shares compounds with Scp-1 inhibitor;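 further: compounds added after enzyme reaction finished so only phosphate colour detection is probed; plate controls were DMSO wells with completed Scp-1 reaction for no effect and substrate wells lacking enzyme for full effect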
Scp1 DSF: Scp-1 (human) binding by thermal shift | shares compounds with Scp-1 inhibitor | Recombinant SCP1, Sypro Orange thermal shift Tm | thermal shift relative to vanadate control, % at 40 µM | 25% of 1,500 active;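 active means substances whose mean melting-temperature shift, as a percentage of the reference inhibitor's shift, reaches about 5.3%, limit read from the data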;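 further: 0% = Tm of DMSO wells and 100% = Tm with sodium orthovanadate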
An asterisk follows results filed as active.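 How the source made its calls, unless noted: active means inhibition of at least 30% at 20 µM; inactive means the rest.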

`CC1CCN(C(=O)c2cc(-c3ccccc3O)on2)CC1` gave SUMO1 PPI mod -3, HKDC1 inhibitor -5, STEP block -3, Scp-1 inhibitor 53*, LMPTP block 0, DNMT1 block 9, Scp-1 conf -17 and Scp-1 MG ctr -13.
Screening CCC(=O)Nc1ccc(NC(=S)NC(=O)c2cc3ccccc3o2)cc1 returned SUMO1 PPI mod 0, HKDC1 inhibitor -8, STEP block 2, Scp-1 inhibitor -7, LMPTP block -2 and DNMT1 block 0.
O=C(c1cccc(S(=O)(=O)NCc2ccccc2)c1)N1CCN(c2ccccc2Cl)CC1 was read as SUMO1 PPI mod 0, HKDC1 inhibitor 2, STEP block -2, Scp-1 inhibitor -8, LMPTP block 1 and DNMT1 block -7.
Cc1ccc(-c2nc3ccc(C(=O)O)cc3nc2-c2ccc(C)cc2)cc1 was read as SUMO1 PPI mod -24, HKDC1 inhibitor 12, STEP block 1, Scp-1 inhibitor 61*, LMPTP block 0, DNMT1 block -1, Scp-1 conf 27 and Scp-1 MG ctr -9.
Screening Cc1ccc(S(=O)(=O)N2CCN(C(=O)c3cccc(-n4cccc4)c3)CC2)cc1 returned SUMO1 PPI mod 11, HKDC1 inhibitor 5, STEP block 4, Scp-1 inhibitor 86*, LMPTP block 6, DNMT1 block 32, Scp-1 conf 43*, Scp-1 MG ctr -5 and Scp1 DSF 0.
CN1CCC2(CC1)N=C(c1ccc(F)cc1)C(=S)N2C(=O)c1ccccc1 was read as SUMO1 PPI mod 2, HKDC1 inhibitor 6, STEP block -2, Scp-1 inhibitor -4, LMPTP block 0 and DNMT1 block -3.
`Cc1cccc2cc(C(c3nnnn3C(C)(C)C)N(Cc3ccco3)CC3CCCO3)c(=O)[nH]c12` (stereo not drawn) gave SUMO1 PPI mod 4, HKDC1 inhibitor 4, STEP block 3, Scp-1 inhibitor 61*, LMPTP block 18, DNMT1 block 7, Scp-1 conf 53*, Scp-1 MG ctr -7 and Scp1 DSF -2.
For COc1ccc(OC)c(Nc2cc3ccccc3c(=O)[nH]2)c1 the results were SUMO1 PPI mod 5, HKDC1 inhibitor 11, STEP block 3, Scp-1 inhibitor -4, LMPTP block 2 and DNMT1 block 14.
Nc1nnn(CC(=O)N/N=C/c2cn[nH]c2-c2ccccc2)n1 was read as SUMO1 PPI mod -1, HKDC1 inhibitor 7, STEP block 2, Scp-1 inhibitor -1, LMPTP block -2 and DNMT1 block 0.
Screening CCCCN1CC(=O)N2Cc3[nH]c4ccccc4c3C[C@H]2C1=O returned SUMO1 PPI mod -2, HKDC1 inhibitor -1, STEP block 1, Scp-1 inhibitor 6, LMPTP block -1 and DNMT1 block 1.
`O=C(O)c1ccc(CNc2ccccc2C(=O)O)cc1` gave SUMO1 PPI mod 8, HKDC1 inhibitor 2, STEP block 6, Scp-1 inhibitor 53*, LMPTP block 0, DNMT1 block 39, Scp-1 conf 54*, Scp-1 MG ctr -4 and Scp1 DSF -9.
`CN(C)/C=C1\C(=O)Nc2ccccc21` gave SUMO1 PPI mod -8, HKDC1 inhibitor 2, STEP block -4, Scp-1 inhibitor -4, LMPTP block -1 and DNMT1 block -1.
`COc1ccc(N2Cc3ccccc3C2=O)cc1` gave SUMO1 PPI mod 0, HKDC1 inhibitor -2, STEP block 2, Scp-1 inhibitor -2, LMPTP block -1 and DNMT1 block 0.
Screening C=C1CN(Cc2ccccc2)S(=O)(=O)c2ccccc21 returned SUMO1 PPI mod 2, HKDC1 inhibitor 6, STEP block -1, Scp-1 inhibitor 95*, LMPTP block 3, DNMT1 block 12, Scp-1 conf 68*, Scp-1 MG ctr -18 and Scp1 DSF 0.
Screening O=C(NC1CCSC1=O)c1cccc(C(=O)NC2CCSC2=O)c1 (stereo not drawn) returned SUMO1 PPI mod 1, HKDC1 inhibitor 7, STEP block 0, Scp-1 inhibitor 95*, LMPTP block 8, DNMT1 block 3, Scp-1 conf 65*, Scp-1 MG ctr -18 and Scp1 DSF 3.
For CSCCC(NC(=O)c1cccc([N+](=O)[O-])c1)c1nc2ccccc2[nH]1 (stereo not drawn) the results were SUMO1 PPI mod -28, HKDC1 inhibitor 2, STEP block 0, Scp-1 inhibitor -9, LMPTP block 0 and DNMT1 block -6.
Screening COCc1c(C(=O)N2CCN(Cc3c(F)cccc3Cl)CC2)oc2ccccc12 returned SUMO1 PPI mod 3, HKDC1 inhibitor 20, STEP block 2, Scp-1 inhibitor 53*, LMPTP block 2, DNMT1 block 0, Scp-1 conf -8 and Scp-1 MG ctr -10.
Cc1[nH]c2ccccc2c1C(=O)CNc1nccs1 was read as SUMO1 PPI mod 0, HKDC1 inhibitor -3, STEP block 0, Scp-1 inhibitor 96*, LMPTP block 1, DNMT1 block -3, Scp-1 conf -6 and Scp-1 MG ctr -7.
